Our source for the EC50 values is ChEMBL document CHEMBL1136274 (Bioorg Med Chem Lett, 2003).

A value given as a limit tells only on which side of the number the result lay.

Broadly, the EC50 is the concentration at which the effect is half-maximal. A lower EC50 goes with a more potent agent.

Assay [1] deals with T1, Sphingosine 1-phosphate receptor 3 (Homo sapiens, UniProt Q99500). As to the kind of experiment: In vitro binding affinity towards human Sphingosine 1-phosphate receptor 3 expressed in HEK293T cells using [gamma-35S]-GTP as radioligand. The class given is cell-based, HEK-293T.
Assay [2] deals with T2, Sphingosine 1-phosphate receptor 1 (Homo sapiens, UniProt P21453). As to the kind of experiment: In vitro binding affinity towards human Sphingosine 1-phosphate receptor 1 expressed in HEK293T cells using [gamma-35S]-GTP as radioligand. The class given is cell-based, HEK-293T.
The target of assay [3] is Sphingosine 1-phosphate receptor 5 (Homo sapiens, UniProt Q9H228). As to the kind of experiment: In vitro binding affinity towards human Sphingosine 1-phosphate receptor 5 expressed in HEK293T cells using [gamma-35S]-GTP as radioligand. It counts as cell-based, HEK-293T.
The target of assay [4] is T3, Sphingosine 1-phosphate receptor 2 (Homo sapiens, UniProt O95136). As to the kind of experiment: In vitro binding affinity towards human Sphingosine 1-phosphate receptor 2 expressed in HEK293T cells using [gamma-35S]-GTP as radioligand. The class given is cell-based, HEK-293T.
The target in assay [5] is T1, Sphingosine 1-phosphate receptor 3. Nature of the assay: In vitro binding affinity towards human Sphingosine 1-phosphate receptor 3 expressed in HEK293T cells using [gamma-35S]-GTP as radioligand; Not active. Particulars: hek-293t; call rule not given here. It counts as cell-based.
The target of assay [6] is T4, Sphingosine 1-phosphate receptor 4 (Homo sapiens, UniProt O95977).
T4 sequence (O95977 whole entry): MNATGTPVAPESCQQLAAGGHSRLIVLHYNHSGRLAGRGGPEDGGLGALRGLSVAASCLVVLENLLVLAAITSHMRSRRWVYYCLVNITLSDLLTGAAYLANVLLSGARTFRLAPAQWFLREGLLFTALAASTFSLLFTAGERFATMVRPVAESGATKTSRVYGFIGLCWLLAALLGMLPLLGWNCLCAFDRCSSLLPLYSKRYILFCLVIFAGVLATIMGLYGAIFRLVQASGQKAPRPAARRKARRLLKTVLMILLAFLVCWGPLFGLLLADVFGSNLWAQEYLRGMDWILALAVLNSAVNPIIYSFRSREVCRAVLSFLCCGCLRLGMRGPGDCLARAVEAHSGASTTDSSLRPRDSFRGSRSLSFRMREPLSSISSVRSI
Nature of the assay: In vitro binding affinity towards human Sphingosine 1-phosphate receptor 4 expressed in HEK293T cells using [gamma-35S]-GTP as radioligand. The class given is cell-based, HEK-293T.

In assay [7] the target is T3, Sphingosine 1-phosphate receptor 2. Nature of the assay: In vitro binding affinity towards human Sphingosine 1-phosphate receptor 2 expressed in HEK293T cells using [gamma-35S]-GTP as radioligand; Not active. It counts as cell-based. Conditions: hek-293t.
Assay [8] addresses T1, Sphingosine 1-phosphate receptor 3. As to the kind of experiment: In vitro binding affinity towards human Sphingosine 1-phosphate receptor 3 expressed in HEK293T cells using [gamma-35S]-GTP as radioligand (Experiment 2). The class given is cell-based, HEK-293T. In a few lines:
(§1)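 Membranes were incubated with test lipid in pH 7.5 buffer (HEPES 50 mM, NaCl 100 mM, MgCl2 5 mM) containing saponin, GDP and 0.1 nM [γ-35S]GTP for 30 min at 30 °C. Bound label was separated by GF/C filtration and counted by scintillation. EC50 is the mean of three experiments.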

Assay [9] has as its target T2, Sphingosine 1-phosphate receptor 1. Nature of the assay: In vitro binding affinity towards human Sphingosine 1-phosphate receptor 1 expressed in HEK293T cells using [gamma-35S]-GTP as radioligand. (Experiment 2). The class given is cell-based, HEK-293T. In a few lines:
as §1

The target of assay [10] is T4, Sphingosine 1-phosphate receptor 4. As to the kind of experiment: In vitro binding affinity towards human Sphingosine 1-phosphate receptor 4 expressed in HEK293T cells using [gamma-35S]-GTP as radioligand (Experiment 2). The class given is cell-based, HEK-293T. In a few lines: as §1
Assay [11] addresses T1, Sphingosine 1-phosphate receptor 3. Nature of the assay: In vitro binding affinity towards human S1P3 receptor expressed in HEK293T cells using [gamma-35S]-GTP as radioligand. The class given is cell-based, HEK-293T.

T3 sequence (O95136 whole entry): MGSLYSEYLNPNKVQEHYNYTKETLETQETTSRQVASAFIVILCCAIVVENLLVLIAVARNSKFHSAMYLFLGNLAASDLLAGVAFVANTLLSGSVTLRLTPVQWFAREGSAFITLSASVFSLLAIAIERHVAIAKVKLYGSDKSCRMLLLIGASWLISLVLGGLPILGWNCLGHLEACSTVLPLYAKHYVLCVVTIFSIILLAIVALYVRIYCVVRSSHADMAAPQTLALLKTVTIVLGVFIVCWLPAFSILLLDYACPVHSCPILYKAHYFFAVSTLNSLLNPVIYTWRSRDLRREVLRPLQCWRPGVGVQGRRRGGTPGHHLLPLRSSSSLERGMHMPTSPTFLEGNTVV
T2 sequence (P21453 whole entry): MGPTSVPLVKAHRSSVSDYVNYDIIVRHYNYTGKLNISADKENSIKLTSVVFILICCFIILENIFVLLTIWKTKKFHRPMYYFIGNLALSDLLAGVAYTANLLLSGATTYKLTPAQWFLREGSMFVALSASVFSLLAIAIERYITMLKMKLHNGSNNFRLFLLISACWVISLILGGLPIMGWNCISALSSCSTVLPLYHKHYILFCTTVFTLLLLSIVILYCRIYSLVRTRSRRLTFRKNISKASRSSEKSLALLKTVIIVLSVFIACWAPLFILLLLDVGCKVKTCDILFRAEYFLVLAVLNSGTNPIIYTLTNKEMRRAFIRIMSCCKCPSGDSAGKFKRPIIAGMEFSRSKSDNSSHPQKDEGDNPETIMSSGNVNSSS
Chain of Sphingosine 1-phosphate receptor 5 (Q9H228 whole entry): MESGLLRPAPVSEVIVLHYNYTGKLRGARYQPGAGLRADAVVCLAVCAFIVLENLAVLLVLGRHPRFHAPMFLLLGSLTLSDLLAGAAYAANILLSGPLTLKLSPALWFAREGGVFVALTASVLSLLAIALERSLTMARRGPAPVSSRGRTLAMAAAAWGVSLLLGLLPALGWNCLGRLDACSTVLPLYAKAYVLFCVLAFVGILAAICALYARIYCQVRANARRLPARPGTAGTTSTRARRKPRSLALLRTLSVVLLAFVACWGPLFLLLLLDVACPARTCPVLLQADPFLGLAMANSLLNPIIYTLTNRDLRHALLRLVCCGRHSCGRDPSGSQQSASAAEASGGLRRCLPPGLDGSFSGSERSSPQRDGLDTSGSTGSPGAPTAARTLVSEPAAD
T1 sequence (Q99500 whole entry): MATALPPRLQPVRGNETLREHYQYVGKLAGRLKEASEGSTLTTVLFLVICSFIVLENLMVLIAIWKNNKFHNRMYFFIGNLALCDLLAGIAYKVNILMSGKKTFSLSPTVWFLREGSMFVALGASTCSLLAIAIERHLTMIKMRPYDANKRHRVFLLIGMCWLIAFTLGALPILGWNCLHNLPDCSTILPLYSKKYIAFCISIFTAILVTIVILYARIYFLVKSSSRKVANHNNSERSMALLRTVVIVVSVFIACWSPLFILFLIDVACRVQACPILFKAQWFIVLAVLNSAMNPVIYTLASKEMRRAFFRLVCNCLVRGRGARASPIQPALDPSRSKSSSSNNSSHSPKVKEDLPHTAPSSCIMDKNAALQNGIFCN

With `CCCCCCCCCCCCCCNC(=O)[C@@H](N)COP(=O)(O)O`, the EC50 was found to be 862 nM in assay [1], 397 nM in assay [2], 1610 nM in [3] and 2680 nM in assay [4].

For the compound `CCCCCCc1ccc(NC(=O)[C@H](N)COP(=O)(O)O)cc1.O=C(O)C(F)(F)F`, the EC50 in [2] was 260 nM; in assay [5], “Not Active”; in assay [3] it was 43 nM; in [6] it was 880 nM; in [7], “Not Active”.

Take `CCCCCCCCc1ccc(NC(=O)[C@H](N)COP(=O)(O)O)cc1.O=C(O)C(F)(F)F`: the EC50 in [1] is 450 nM; in assay [2], 58 nM; in assay [7], “Not Active”.

As for `CCCCCCc1ccc(NC(=O)[C@@H](N)COP(=O)(O)O)cc1.O=C(O)C(F)(F)F`, the EC50 in assay [2] was 550 nM; in assay [5] it was “Not Active”; in assay [3], 55 nM; in [6], 1500 nM; in [7] it was “Not Active”.

For `CCCCCCCCCCCCc1ccc(NC(=O)[C@H](N)COP(=O)(O)O)cc1.O=C(O)C(F)(F)F`, the EC50 was 740 nM in [1]; 130 nM in [2]; 160 nM in assay [3]; 1400 nM in assay [6]; “Not Active” in assay [7].

Regarding `CCCCCCCCCCCCC/C=C/[C@@H](O)[C@@H](N)COP(=O)(O)O`, the EC50 stood at 8.7 nM in assay [8], 4.5 nM in [9] and 270 nM in assay [10].

As for `CCCCCCCCCCCCCCNC(=O)[C@H](N)COP(=O)(O)O`, in assay [3], the EC50 is over 5000 nM.

As for `CCCCCCCCCCc1ccc(NC(=O)[C@H](N)COP(=O)(O)O)cc1.O=C(O)C(F)(F)F`, the 50% effective concentration (EC50) in assay [1] is 89 nM; in assay [2], 8.6 nM; in [3] it was 41 nM; in [6], 450 nM; in [7], “Not Active”.

Regarding `CCCCCCCCCCCCCCCCNC(=O)[C@@H](N)COP(=O)(O)O`, the EC50 in assay [4] is over 5000 nM.

As for `CCCCCCCCc1ccc(NC(=O)[C@@H](N)COP(=O)(O)O)cc1.O=C(O)C(F)(F)F`, the values for the EC50 in assay [2], in assay [7] and in assay [11] were 82 nM, “Not Active” and 1500 nM, respectively.
